Results from PMC8995400 (Drug delivery and translational research, 2021).

Experiments:
[1] = in 24 h; cited from earlier work
[2] = Biodistribution of PD98059 in mouse organs after IV injection; format: in vivo, BALB/CJ mice; settings: mice; for AUC0-6: IV
How it was run: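 BALB/CJ mice (8 weeks, 20–23 g) got 113 μg test compound as solution, or as loaded PAMAM-coated PLGA-PEG nanoparticles (3 mg, equivalent dose), IV retro-orbitally. Organs were taken at 5–360 min, rinsed, bead-homogenised in PBS with 7-hydroxyflavone internal standard, and ethyl acetate-extracted. Levels were measured by C18 HPLC-UV at 320 nm against the area ratio to standard. n = 3, mean ± SD.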

[3] = Plasma pharmacokinetics after IV injection in mice; format: in vivo, BALB/CJ mice; settings: for C0 / clearance / MRT inf / half-life / Vd: BALB/CJ, mouse, iv, 113 ug; for clearance: Cl; for MRT inf: MRT0-inf; for Vd: Vss
How it was run: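 Same IV dosing of mice (113 μg, solution or nanoparticle-loaded), sampled 5, 30, 60, 120, 180 and 360 min. Blood was spun at 10,600 xg for 5 min, and plasma was extracted and assayed by C18 HPLC-UV (methanol:water 70:30, 0.1% TFA, 320 nm). Concentration–time data were analysed in PK Solver by non-compartmental, 1- and 2-compartment models. n = 3, mean ± SD.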

Hec50co cells [4] = assay: Cell viability; format: cell-based, human; settings: PD98059 alone
Hec50co cells [5] = assay: Cell cycle analysis by flow cytometry; format: cell-based, human
How it was run: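 Hec50co cells seeded at 5×10^3 cells/well in complete DMEM and held 24 hr at 37°C, 5% CO2. They were then exposed 24 hr to taxane (5 or 10 nM), MEK inhibitor (25 μM) or both. Cells were PBS-washed, trypsinized, fixed in ice-cold 70% ethanol 30 min at 4°C, then taken up in PBS with 1% NP40 and 100 μg/mL RNase at 37°C for 30 min. Flow cytometry gave % cells per phase; mean ± SD, n = 3.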

[6] = rats, 2-compartment open model; cited from earlier work
[7] = Non compartment model, IV, mice
[8] = One-compartment model, IV, mice
[9] = Two-compartment model, IV, mice

COc1cccc(-c2cc(=O)c3ccccc3o2)c1N [PD98059, 2-(2-Amino-3-methoxyphenyl)-4H-1-benzopyran-4-one]
free PD98059 dissolved [1]: more than 80%
maximum PD98059 level in the brain ([2]; 5 minutes following IV injection): about 3 μg/g
AUC0-6 ([2]; Brain): 334.25 μg x min/mL
AUC0-6 ([2]; Heart): 160.37 μg x min/mL
AUC0-6 ([2]; Kidney): 301.47 μg x min/mL
AUC0-6 ([2]; Liver): 125.38 μg x min/mL
AUC0-6 ([2]; Lung): 459.51 μg x min/mL
AUC0-6 ([2]; Muscle): 129.86 μg x min/mL
AUC0-6 ([2]; Pancreas): 177.37 μg x min/mL
AUC0-6 ([2]; Spleen): 129.72 μg x min/mL
C0 ([3]; C0, Non compartment model, mice): 2910 ng/mL
C0 ([3]; C0, One-compartment model, mice): 2630 ng/mL
C0 ([3]; C0, Two-compartment model, mice): 3150 ng/mL
clearance ([3]; Non compartment model, mice): 0.31 mL/min
clearance ([3]; One-compartment model, mice): 1.25 mL/min
clearance ([3]; Two-compartment model, mice): 0.29 mL/min
MRT inf ([3]; Non compartment model, mice): 7.29 h
MRT inf ([3]; One-compartment model, mice): 0.503 h
MRT inf ([3]; Two-compartment model, mice): 9.26 h
half-life ([3]; T1/2(α), Two-compartment model, mice): 0.151 h
half-life ([3]; T1/2(β), Two-compartment model, mice): 7.13 h
half-life ([3]; T1/2, Non compartment model, mice): 5.25 h
half-life ([3]; T1/2, One-compartment model, mice): 0.348 h
Vd [3, 7]: 0.136 L
Vd [3, 8]: 0.0379 L
Vd [3, 9]: 0.163 L
K ([3]; Non compartment model, IV 113 μg PD98059, mice): 0.0022 min⁻¹
AUC0-inf [3, 7]: 320.68 μg x min/mL
AUC0-t [3, 7]: 175.72 μg x min/mL
AUMC0-inf [3, 7]: 140,206.69 μg x min^2/mL
V [3, 7]: 141.65 mL
AUC0-inf [3, 8]: 79.61 μg x min/mL
AUC0-t [3, 8]: 79.61 μg x min/mL
AUMC0-inf [3, 8]: 2,402.29 μg x min^2/mL
K [3, 8]: 0.033 min⁻¹
V [3, 8]: 37.90 mL
A [3, 9]: 2.65 µg/mL
AUC0-inf [3, 9]: 340.78 μg x min/mL
AUC0-t [3, 9]: 170.01 μg x min/mL
AUMC0-inf [3, 9]: 189,279.12 μg x min^2/mL
B [3, 9]: 0.49 µg/mL
K10 [3, 9]: 0.0092 min⁻¹
K12 [3, 9]: 0.055 min⁻¹
K21 [3, 9]: 0.013 min⁻¹
V [3, 9]: 31.72 mL
α [3, 9]: 0.076 min⁻¹
β [3, 9]: 0.0016 min⁻¹
cytotoxicity (Hec50co cells [4]; 5 μM): 3.8%
cytotoxicity (Hec50co cells [4]; 10 μM): 5.3%
cytotoxicity (Hec50co cells [4]; 25 μM): 17%
cells at the G0/G1 phase (Hec50co cells [5]; 25 μM PD98059, 24 hr): 63.04%
distribution half-life [6]: less than 10 minutes

CC(=O)O[C@H]1C(=O)[C@@]2(C)[C@H]([C@H](OC(=O)c3ccccc3)[C@]3(O)C[C@H](OC(=O)[C@H](O)[C@@H](NC(=O)c4ccccc4)c4ccccc4)C(C)=C1C3(C)C)[C@]1(OC(C)=O)CO[C@@H]1C[C@@H]2O [PTX, paclitaxel]
cells at the G2/M phase (Hec50co cells [5]; 5 nM PTX + 25 μM PD98059, 24 hr): 42.15%
cells at the G2/M phase (Hec50co cells [5]; 5 nM PTX, 24 hr): 37.2%
cells at the G2/M phase (Hec50co cells [5]; 10 nM PTX + 25 μM PD98059, 24 hr): 74.99%
cells at the G2/M phase (Hec50co cells [5]; 10 nM PTX, 24 hr): 45.74%
